Experimental data taken from ChEMBL document CHEMBL5712084, “Interactome Rewiring Following Pharmacological Targeting of BET Bromodomains” (Mol Cell, 2019).
Active and inactive are the calls of the source. The calls are words filed in the database; no cut-off is given here.

Tests used:
[1] = molecular target: T1, Bromodomain and extra-terminal motif (BET) (Homo sapiens) (UniProt P25440+O60885+Q58F21+Q15059); conditions: Flp-In-T-REx-293, dose 500.0 nM, time 10-240 min
[2] = molecular target: T1, Bromodomain and extra-terminal motif (BET) (Homo sapiens); conditions: Flp-In-T-REx-293, dose 500.0 nM, time 10-240 min; remark: listed apart in the source
[3] = molecular target: T1, Bromodomain and extra-terminal motif (BET) (Homo sapiens); conditions: Flp-In-T-REx-293, dose 500.0 nM, time 10-240 min; remark: listed apart in the source
[4] = molecular target: T1, Bromodomain and extra-terminal motif (BET) (Homo sapiens); conditions: Flp-In-T-REx-293, dose 500.0 nM, time 10-240 min; remark: listed apart in the source
U2OS [5] = assay: Inhibition of BRD1:2 mutant bromodomain in human U2OS cells assessed as foci formation of BRD2 mutant in to foci at 500 nM by live cell imaging; assay type: cell-based
Method in brief: (§1)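 Flp-In T-REx U-2 OS cells were grown in DMEM with GlutaMAX and 10% heat-inactivated FBS plus penicillin-streptomycin at 37°C and 10% CO2. eGFP-tagged constructs were expressed from a tetracycline-inducible pcDNA5-FRT-TO vector. Nuclear and nucleolar localisation and foci were followed by live-cell imaging.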

[6] = molecular target: T1, Bromodomain and extra-terminal motif (BET) (Homo sapiens); conditions: Flp-In-T-REx-293, dose 500.0 nM, time 1.0 hrs
U2OS [7] = assay: Effect on localization of the nucleolar proteins (PARP1, POLR1E, and TCOF1) in human U2OS cells at 500 nM; assay type: functional, cell-based
Method in brief: as §1

[8] = molecular target: T1, Bromodomain and extra-terminal motif (BET) (Homo sapiens); conditions: Flp-In-T-REx-293, dose 500.0 nM
[9] = molecular target: Bromodomain-containing protein 3 (Homo sapiens) (UniProt Q15059); assay: Inhibition of BRD3 in human U2OS cells assessed as displacement of BRD3 from rDNA IGS region toward the transcribed regions at 500 nM; assay type: cell-based
[10] = molecular target: T1, Bromodomain and extra-terminal motif (BET) (Homo sapiens); conditions: Flp-In-T-REx-293, dose 500.0 nM, time 10-240 min; remark: listed apart in the source
[11] = molecular target: Bromodomain-containing protein 3 (Homo sapiens) (UniProt Q15059); assay: Inhibition of BRD3 in human U2OS cells assessed as induction of assembly of GFP-tagged BRD3 constructs in to dense foci at 500 nM measured 12 hrs after drug washout by live cell imaging; assay type: cell-based
Method in brief: as §1

[12] = molecular target: T1, Bromodomain and extra-terminal motif (BET) (Homo sapiens); conditions: Flp-In-T-REx-293, dose 500.0 nM, time 10-240 min; remark: listed apart in the source
[13] = system: Bromodomain-containing protein 3 (Homo sapiens), Q15059 [UNDEFINED MUTATION]; assay: Inhibition of BRD3 mutant bromodomain in human U2OS cells assessed as accumulation of BRD3 mutant in nucleolus at 500 nM by live cell imaging; assay type: cell-based
Method in brief: as §1

[14] = molecular target: T1, Bromodomain and extra-terminal motif (BET) (Homo sapiens); conditions: Flp-In-T-REx-293, dose 500.0 nM, time 10-240 min; remark: listed apart in the source
[15] = system: Bromodomain-containing protein 2 (Homo sapiens), P25440 [UNDEFINED MUTATION]; conditions: U2OS, dose 500.0 nM
[16] = molecular target: T1, Bromodomain and extra-terminal motif (BET) (Homo sapiens); conditions: Flp-In-T-REx-293, dose 500.0 nM; remark: listed apart in the source
[17] = system: Bromodomain-containing protein 1 (Homo sapiens), O95696 [UNDEFINED MUTATION]; assay: Inhibition of BRD1 mutant bromodomain in human U2OS cells expressing BD1 mutant assessed as diffuse nuclear localization of BD1 mutant in asynchronously growing cells at 500 nM by live cell imaging; assay type: cell-based
Method in brief: as §1

[18] = molecular target: Bromodomain-containing protein 3 (Homo sapiens) (UniProt Q15059); assay: Inhibition of BRD3 in human U2OS cells assessed as increase in association with partner protein (TCOF1, UBTF, and RNAPI) at 500 nM; assay type: cell-based
[19] = system: Bromodomain-containing protein 2 (Homo sapiens), P25440 [UNDEFINED MUTATION]; conditions: Flp-In-T-REx-293, dose 500.0 nM, time 24.0 hrs
[20] = molecular target: T1, Bromodomain and extra-terminal motif (BET) (Homo sapiens); conditions: Flp-In-T-REx-293, dose 500.0 nM, time 10-240 min; remark: listed apart in the source
[21] = system: Bromodomain-containing protein 3 (Homo sapiens), Q15059 [UNDEFINED MUTATION]; assay: Inhibition of BRD3 mutant bromodomain in human U2OS cells assessed as accumulation of BRD3 mutant in to foci at 500 nM by live cell imaging; assay type: cell-based
Method in brief: as §1

BRD4/BRD9 (Homo sapiens) = BRD4/BRD9 (Homo sapiens) (UniProt O60885+Q9H8M2); conditions: HEK293, dose 5.0 nmol
[22] = molecular target: Bromodomain-containing protein 3 (Homo sapiens) (UniProt Q15059); assay: Inhibition of BRD3 in human U2OS cells assessed as induction of assembly of GFP-tagged BRD3 constructs in to dense foci at 500 nM measured within 20 seconds by live cell imaging; assay type: cell-based; conditions: time 20.0 sec
Method in brief: as §1

[23] = molecular target: Bromodomain-containing protein 2 (Homo sapiens) (UniProt P25440); conditions: U2OS, dose 500.0 nM, time 12.0 hrs
[24] = molecular target: Bromodomain-containing protein 2 (Homo sapiens) (UniProt P25440); conditions: U2OS, dose 500.0 nM, time 20.0 sec
[25] = molecular target: Bromodomain-containing protein 3 (Homo sapiens) (UniProt Q15059); assay: Inhibition of BRD3 in human Flp-In-T-REx-293 cells assessed as increase in nucleolar protein partners (RNAPI, UBTF and TCOF1 ) at 500 nM incubated for 24 hrs by BioID assay; assay type: cell-based
Method in brief: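 Stable Flp-In T-REx HEK293 lines carrying BirA*-FLAG-tagged baits were grown in hygromycin to 80% confluence. Expression was induced with 1 μg/mL tetracycline and cells were given 50 μM biotin for 24 h. Lysis was in RIPA, with streptavidin capture for 3 h at 4°C and on-bead trypsin digestion, then LC-MS/MS. BirA*-FLAG-GFP or -NLS cells served as controls. Two biological replicates were run.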

Bromodomain-containing protein 3 (Homo sapiens), sequence (Q15059 2-726 limits assumed): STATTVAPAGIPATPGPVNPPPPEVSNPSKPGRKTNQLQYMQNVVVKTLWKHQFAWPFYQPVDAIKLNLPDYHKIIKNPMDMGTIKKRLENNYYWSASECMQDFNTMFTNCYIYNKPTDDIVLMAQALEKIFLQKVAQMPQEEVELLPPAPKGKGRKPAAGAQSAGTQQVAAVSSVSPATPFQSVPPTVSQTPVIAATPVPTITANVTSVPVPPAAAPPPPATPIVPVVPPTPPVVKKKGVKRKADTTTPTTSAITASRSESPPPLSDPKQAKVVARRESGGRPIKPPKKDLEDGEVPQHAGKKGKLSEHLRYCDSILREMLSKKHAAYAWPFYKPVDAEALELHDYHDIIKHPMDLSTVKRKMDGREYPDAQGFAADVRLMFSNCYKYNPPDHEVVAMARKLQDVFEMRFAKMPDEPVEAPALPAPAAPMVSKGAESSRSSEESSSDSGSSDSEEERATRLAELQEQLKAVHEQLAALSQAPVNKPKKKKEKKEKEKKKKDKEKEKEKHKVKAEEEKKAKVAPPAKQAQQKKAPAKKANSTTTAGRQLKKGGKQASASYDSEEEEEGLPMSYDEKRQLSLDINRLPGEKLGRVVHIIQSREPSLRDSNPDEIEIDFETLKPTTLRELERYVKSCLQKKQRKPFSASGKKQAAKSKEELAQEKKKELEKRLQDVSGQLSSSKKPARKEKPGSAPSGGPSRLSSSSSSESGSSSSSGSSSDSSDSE
Bromodomain-containing protein 2 (Homo sapiens), P25440 [UNDEFINED MUTATION], sequence (P25440 whole entry, looked up, change not shown): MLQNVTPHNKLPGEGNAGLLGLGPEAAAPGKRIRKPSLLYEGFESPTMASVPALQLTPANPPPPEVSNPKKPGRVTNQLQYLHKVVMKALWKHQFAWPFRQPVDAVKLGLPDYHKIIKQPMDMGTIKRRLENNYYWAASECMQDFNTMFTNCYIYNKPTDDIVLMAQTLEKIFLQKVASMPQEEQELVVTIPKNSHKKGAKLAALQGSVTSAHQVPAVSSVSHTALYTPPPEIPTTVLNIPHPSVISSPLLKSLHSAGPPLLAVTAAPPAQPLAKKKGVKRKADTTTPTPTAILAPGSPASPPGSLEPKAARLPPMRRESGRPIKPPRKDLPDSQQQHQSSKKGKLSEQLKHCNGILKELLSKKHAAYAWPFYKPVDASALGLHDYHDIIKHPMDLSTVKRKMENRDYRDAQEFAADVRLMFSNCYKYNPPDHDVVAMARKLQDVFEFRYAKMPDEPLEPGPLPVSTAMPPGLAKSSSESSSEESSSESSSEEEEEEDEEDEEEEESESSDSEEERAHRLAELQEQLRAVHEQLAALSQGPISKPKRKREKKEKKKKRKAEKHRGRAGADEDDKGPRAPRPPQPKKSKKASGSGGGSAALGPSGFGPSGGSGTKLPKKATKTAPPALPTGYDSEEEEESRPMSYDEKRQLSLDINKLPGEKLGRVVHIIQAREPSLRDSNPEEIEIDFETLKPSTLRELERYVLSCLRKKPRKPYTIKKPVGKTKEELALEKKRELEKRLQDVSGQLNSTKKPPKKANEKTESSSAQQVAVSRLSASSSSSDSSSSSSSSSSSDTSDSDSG
Bromodomain-containing protein 2 (Homo sapiens), sequence (P25440 whole entry, looked up): as the sequence (P25440 whole entry, looked up, change not shown) above
Bromodomain-containing protein 3 (Homo sapiens), Q15059 [UNDEFINED MUTATION], sequence (Q15059 whole entry, looked up, change not shown): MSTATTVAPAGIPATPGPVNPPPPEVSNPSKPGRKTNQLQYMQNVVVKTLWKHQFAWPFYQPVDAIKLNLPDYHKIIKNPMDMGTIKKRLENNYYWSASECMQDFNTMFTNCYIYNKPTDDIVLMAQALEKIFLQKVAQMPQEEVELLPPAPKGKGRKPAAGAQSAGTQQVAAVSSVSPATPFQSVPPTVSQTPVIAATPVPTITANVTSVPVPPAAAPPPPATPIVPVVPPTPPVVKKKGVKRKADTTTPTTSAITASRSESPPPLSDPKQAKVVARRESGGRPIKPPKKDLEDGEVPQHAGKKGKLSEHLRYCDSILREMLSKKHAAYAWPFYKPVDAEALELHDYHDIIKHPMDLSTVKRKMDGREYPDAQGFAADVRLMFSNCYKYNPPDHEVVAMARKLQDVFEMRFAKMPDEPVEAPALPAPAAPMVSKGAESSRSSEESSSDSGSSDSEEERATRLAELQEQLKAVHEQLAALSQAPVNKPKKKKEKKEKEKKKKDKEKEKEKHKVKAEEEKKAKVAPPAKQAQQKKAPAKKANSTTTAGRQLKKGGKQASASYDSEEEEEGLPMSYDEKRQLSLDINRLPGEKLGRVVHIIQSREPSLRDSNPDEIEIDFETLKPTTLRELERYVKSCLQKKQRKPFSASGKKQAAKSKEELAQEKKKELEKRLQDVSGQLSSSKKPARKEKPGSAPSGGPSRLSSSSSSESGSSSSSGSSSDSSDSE
Bromodomain-containing protein 1 (Homo sapiens), O95696 [UNDEFINED MUTATION], sequence (O95696 whole entry, looked up, change not shown): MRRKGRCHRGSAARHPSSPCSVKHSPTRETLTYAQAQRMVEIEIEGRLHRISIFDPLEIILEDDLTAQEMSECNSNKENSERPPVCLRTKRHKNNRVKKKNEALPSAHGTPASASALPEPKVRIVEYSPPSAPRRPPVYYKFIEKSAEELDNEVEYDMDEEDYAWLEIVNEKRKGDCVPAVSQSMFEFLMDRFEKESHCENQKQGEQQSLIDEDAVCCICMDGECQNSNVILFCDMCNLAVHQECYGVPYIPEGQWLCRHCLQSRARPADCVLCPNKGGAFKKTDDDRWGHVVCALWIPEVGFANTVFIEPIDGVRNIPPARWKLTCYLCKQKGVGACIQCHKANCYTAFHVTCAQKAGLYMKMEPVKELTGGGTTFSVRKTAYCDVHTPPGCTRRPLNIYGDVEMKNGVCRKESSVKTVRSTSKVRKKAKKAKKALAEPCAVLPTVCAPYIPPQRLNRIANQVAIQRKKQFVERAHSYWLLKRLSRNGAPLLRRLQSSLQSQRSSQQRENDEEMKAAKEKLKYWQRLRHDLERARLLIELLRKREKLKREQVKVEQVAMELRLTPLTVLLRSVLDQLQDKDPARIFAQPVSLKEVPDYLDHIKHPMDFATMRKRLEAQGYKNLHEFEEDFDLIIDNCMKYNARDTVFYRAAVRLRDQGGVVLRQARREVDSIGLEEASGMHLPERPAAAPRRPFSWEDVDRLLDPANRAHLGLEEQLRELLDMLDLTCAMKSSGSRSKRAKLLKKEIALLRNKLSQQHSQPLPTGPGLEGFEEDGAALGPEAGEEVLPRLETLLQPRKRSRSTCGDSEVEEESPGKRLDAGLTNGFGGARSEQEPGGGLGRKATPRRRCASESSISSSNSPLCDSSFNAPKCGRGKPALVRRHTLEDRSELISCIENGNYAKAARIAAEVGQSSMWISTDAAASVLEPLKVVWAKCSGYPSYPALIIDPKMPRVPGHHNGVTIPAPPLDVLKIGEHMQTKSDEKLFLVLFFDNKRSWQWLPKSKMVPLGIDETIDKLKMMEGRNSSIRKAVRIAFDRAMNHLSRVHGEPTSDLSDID
BRD4/BRD9 (Homo sapiens), sequence (Q9H8M2 whole entry, looked up, other chains not shown): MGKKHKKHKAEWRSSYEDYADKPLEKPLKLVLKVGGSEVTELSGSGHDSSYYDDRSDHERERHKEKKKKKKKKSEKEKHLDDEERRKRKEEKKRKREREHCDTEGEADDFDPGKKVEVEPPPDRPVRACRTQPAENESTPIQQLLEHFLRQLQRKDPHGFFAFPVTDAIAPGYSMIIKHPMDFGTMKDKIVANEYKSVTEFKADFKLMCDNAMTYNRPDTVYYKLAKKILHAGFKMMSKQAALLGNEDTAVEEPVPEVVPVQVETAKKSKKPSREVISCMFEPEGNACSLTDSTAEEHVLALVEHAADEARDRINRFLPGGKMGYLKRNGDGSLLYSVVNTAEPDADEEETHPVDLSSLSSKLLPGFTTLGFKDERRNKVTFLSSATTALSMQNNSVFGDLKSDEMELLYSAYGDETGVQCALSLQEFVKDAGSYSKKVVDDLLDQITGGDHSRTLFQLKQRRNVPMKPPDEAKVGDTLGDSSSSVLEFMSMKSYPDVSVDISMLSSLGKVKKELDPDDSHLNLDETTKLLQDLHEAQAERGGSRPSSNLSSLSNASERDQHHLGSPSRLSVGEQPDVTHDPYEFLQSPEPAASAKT

Structure (SMILES): Cc1sc2c(c1C)C(c1ccc(Cl)cc1)=N[C@@H](CC(=O)OC(C)(C)C)c1nnc(C)n1-2
- inhibition [1]: Active
- log2FC [2]: 2
- inhibition [3]: Active
- log2FC [4]: > 2
- inhibition (U2OS [5]): inactive
- inhibition [6]: Active
- Activity (U2OS [7]): inactive
- inhibition [8]: Active
- inhibition [9]: Active
- inhibition [10]: Active
- inhibition [11]: Active
- inhibition [12]: Active
- inhibition [13]: Active
- inhibition [14]: Active
- inhibition [15]: inactive
- inhibition [16]: Active
- inhibition [17]: inactive
- inhibition [18]: Active
- inhibition [19]: inactive
- log2FC [20]: > 2
- inhibition [21]: Active
- inhibition (BRD4/BRD9 (Homo sapiens)): inactive
- inhibition [22]: Active
- inhibition [23]: Active
- inhibition [24]: Active
- inhibition [25]: Active
